From PubChem BioAssay AID1556 (The Scripps Research Institute Molecular Screening Center, 2009)
Screen size: about 290,000 compounds; about 1,300 (0.45%) were called active. The sample as a whole holds a higher share of actives than the screen did. Unmarked numbers belong to inactive results.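 Rule for the calls: active = inhibition above the mean plus 3 SD of all compounds in the same screening run (cut at about 4.5% in these data); inactive = the rest.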

These compounds were tested on metallo-beta-lactamase IMP-1 (Pseudomonas aeruginosa) (assay: IMP-1 metallo-beta-lactamase inhibitors, primary screen, biochemical, epi-absorbance readout, Pseudomonas aeruginosa enzyme (AID 1556;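 note: 0% = IMP-1 with DMSO and 100% = DMSO wells lacking enzyme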)). Details: purified IMP-1, nitrocefin hydrolysis, epi-absorbance fluorescence; at 5.6 µM; active compounds read high.
Procedure, shortened: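 System: Purified recombinant IMP-1 metallo-beta-lactamase enzyme | Measured by: Fluorescence quenching readout, ex 480/em 530 nm | Replication: Singlicate | Incubation: 15 min preincubation plus 25 min reaction at 25 °C | Evaluation: Percent inhibition from optical density relative to buffer-blank wells | Benchmarks: DMSO with and without IMP-1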

How did the inhibition turn out when COc1ccc(C2c3[nH]c4ccccc4c3C[C@H]3C(=O)N(CC(C)C)CC(=O)N23)c(OC)c1 (stereo partly specified) was run?
The inhibition was -2.7%.

How did the inhibition turn out when COc1ccc(OC)c(S(=O)(=O)N2CCCC(C(=O)NCCc3ccccc3)C2)c1 (stereo unspecified) was run?
Its inhibition is -0.65%.

CC(=O)Nc1ccccc1Sc1ccc2c3c(cccc13)C(=O)N(c1ccc(C)cc1)C2=O was tested. Which inhibition did it give?
The inhibition was -1.41%.

With Cn1cccc1/C=C1\SC(=O)N(CC(=O)Nc2ccc(F)cc2)C1=O as the compound, how does the inhibition read?
The inhibition was -1.78%.

With NS(=O)(=O)c1ccc(NC(=O)COC(=O)c2cc3ccccc3oc2=O)cc1 as the compound, how does the inhibition read?
The inhibition was -1.27%.

CCCCC(=O)Nc1ccccc1N1CCN(c2ccc(F)cc2)CC1 was tested. Which inhibition did it give?
Its inhibition is -3.05%.

How did the inhibition turn out when CNC(=S)NNC(=O)c1cccn(Cc2ccccc2)c1=O was run?
Its inhibition is -3.24%.

How did the inhibition turn out when COC(=O)c1nc(NC(=O)c2ccc(Cl)cc2)n[nH]1 was run?
Its inhibition is 7.73% (active).

For CCCc1cc(=O)oc2c(C)c(OCC(=O)N3CCC(C(=O)O)CC3)ccc12, which inhibition is on record?
Its inhibition is -2.1%.

For CC1=C(C(=O)Nc2ccccc2)C(c2ccco2)C(C#N)=C(SCC(N)=O)N1 (stereo unspecified), which inhibition is on record?
The inhibition was -0.1%.

How did the inhibition turn out when N#Cc1c(Cl)nc(-c2cccnc2)nc1-c1ccccc1 was run?
Its inhibition is 9.55% (active).

Which inhibition does the source give for COc1ccc(/C=C2\SC(=S)N(CCC(=O)Nc3ccccn3)C2=O)cc1OC here?
Its inhibition is -4.91%.

For CCOc1ccc(N/C=C/C(=O)c2ccccc2)cc1, which inhibition is on record?
The inhibition was -2.54%.

With Cn1ccc(=Nc2ccc(NC(=O)c3ccc(N=c4ccn(C)c5ccc([N+](=O)[O-])cc45)cc3)cc2)cc1 as the compound, how does the inhibition read?
Its inhibition is 14.8% (active).

For CCN(Cc1ccccc1)C(=O)CCS(=O)(=O)c1ccc2c(c1)oc(=O)n2C, which inhibition is on record?
The inhibition was -3.48%.

With CC(C)(O)C#Cc1ccc(CN2CCC(CO)(CCc3ccccc3)CC2)cc1 as the compound, how does the inhibition read?
Its inhibition is -0.34%.

For Cc1cc(OCC(=O)NCC(O)c2ccccc2)c2c(C)c(C)c(=O)oc2c1 (stereo unspecified), which inhibition is on record?
Its inhibition is -1.48%.

With Cc1ccc2c(CC(=O)NCc3cccs3)coc2c1 as the compound, how does the inhibition read?
Its inhibition is -1.74%.

With Cc1cc(-c2ccc(C)c(S(=O)(=O)NC(C)Cc3ccco3)c2)on1 (stereo unspecified) as the compound, how does the inhibition read?
Its inhibition is -1.25%.

Oc1c(Cl)cc(Cl)cc1/C=N/c1ncn[nH]1 was tested. Which inhibition did it give?
Its inhibition is 11.9% (active).

For O=C(N/N=C\c1cccnc1)c1cc(-c2ccccc2)nc2c(Cl)cccc12, which inhibition is on record?
The inhibition was -3.33%.

How did the inhibition turn out when COc1ccc(Cl)cc1NC(=O)CCS(=O)(=O)c1ccc(Br)cc1 was run?
The inhibition was 9.04% (active).

How did the inhibition turn out when CCOc1cc(NC(=O)c2cnccn2)c(OCC)cc1NC(=O)c1ccc(C)cc1 was run?
The inhibition was -4.22%.

Which inhibition does the source give for Cc1ccc(C2C3=C(Nc4[nH]n(-c5ccccc5)c(=O)c42)c2ccccc2C3=O)cc1 (stereo unspecified) here?
Its inhibition is -5.01%.

How did the inhibition turn out when CCn1c(SCC(=O)Nc2ccc(C)cc2)nc2nc3c(cc2c1=O)CCCC3 was run?
The inhibition was -2.99%.

For O=[N+]([O-])c1ccc(N2CCN(c3ccc(F)cc3)CC2)cn1, which inhibition is on record?
The inhibition was -0.39%.
